Assay results from ChEMBL document CHEMBL2177000, “Pharmacokinetic optimization of class-selective histone deacetylase inhibitors and identification of associated candidate predictive biomarkers of hepatocellular carcinoma tumor response” (J Med Chem, 2012).

Assays:
[1] = Oral bioavailability in Sprague-Dawley rat at 10 mg/kg by LC-MS/MS method; assay type: ADME, organism-based; details: in vivo
Procedure, shortened: (§1)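 Single-dose PK: iv bolus 2 mg/kg in 5% DMSO/40% PEG400/55% saline and/or oral gavage 10 mg/kg as 0.445% microcrystalline cellulose microsuspension; BALB/C nude mice (15−20 g, N = 16 per arm) or male Sprague−Dawley rats (250 ± 20 g, N = 3). Blood at eight (po) or nine (iv) time points into sodium heparin, plasma by LC-MS/MS, noncompartmental analysis.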

[2] = Volume of distribution at steady state in Sprague-Dawley rat at 10 mg/kg, po or 2 mg/kg, iv by LC-MS/MS method; assay type: ADME, organism-based; details: in vivo, read-out: Vdss; procedure, shortened: as §1
[3] = Clearance in Sprague-Dawley rat at 10 mg/kg, po or 2 mg/kg, iv by LC-MS/MS method; assay type: ADME, organism-based; details: in vivo
Procedure, shortened: (§2)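 Male Sprague−Dawley rats (250 ± 20 g; N = 3); iv bolus 2 mg/kg in 5% DMSO/40% PEG400/55% saline and/or gavage 10 mg/kg in 0.445% microcrystalline cellulose microsuspension; plasma from heparinized blood at eight (po) or nine (iv) time points, LC-MS/MS, noncompartmental analysis.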

[4] = AUC in Sprague-Dawley rat at 10 mg/kg, po or 2 mg/kg, iv by LC-MS/MS method; assay type: ADME, organism-based; details: plasma; procedure, shortened: as §2
[5] = Cmax in Sprague-Dawley rat at 10 mg/kg, po or 2 mg/kg, iv by LC-MS/MS method; assay type: ADME, organism-based; details: in vivo; procedure, shortened: as §2
[6] = Tmax in Sprague-Dawley rat at 10 mg/kg, po or 2 mg/kg, iv by LC-MS/MS method; assay type: ADME, organism-based; details: in vivo; procedure, shortened: as §1
[7] = Clearance in mouse liver microsomes at 1 uM incubated for 10 mins by LC-MS/MS method; assay type: ADME, Microsome
Procedure, shortened: (§3)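 Liver microsomes (human or mouse, 0.5 mg/mL) in 100 mM potassium phosphate pH 7.4 with 1 μM compound, prewarmed 10 min at 37 °C, started with NADPH (10 mM); stopped at 0, 3, 6, 9, 15, 30 min with ice-cold methanol containing tolbutamide internal standard; LC-MS/MS. Hepatic clearance (mL/min/kg) calculated from intrinsic clearance.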

[8] = Clearance in human liver microsomes at 1 uM incubated for 10 mins by LC-MS/MS method; assay type: ADME, Microsome; procedure, shortened: as §3
[9] = target: Histone deacetylase (Homo sapiens) (UniProt Q13547+O15379+Q9UBN7+Q92769+Q9UQL6+Q8WUI4+Q9BY41+Q96DB2+P56524+Q9UKV0+Q969S8); assay: Inhibition of Class 1 histone deacetylase in human HeLa cells assessed as induction in p21 protein expression at 3 uM incubated for 16 hrs by luciferase reporter gene assay relative to HDAC inhibitor entinostat; assay type: cell-based; parameters: scale not given: the % may be the effect or the level left
[10] = tested on: Mus musculus; assay: Oral bioavailability in BALB/C mouse at 10 mg/kg by LC-MS/MS method; assay type: ADME, organism-based; details: in vivo
Procedure, shortened: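 Bioavailability from single-dose iv (2 mg/kg, 5% DMSO/40% PEG400/55% saline) and oral gavage (10 mg/kg, 0.445% microcrystalline cellulose microsuspension) studies in BALB/C nude mice (N = 16 per arm); plasma at eight (po) or nine (iv) time points, LC-MS/MS, noncompartmental analysis.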

[11] = Clearance in BALB/C mouse at 10 mg/kg, po or 2 mg/kg, iv by LC-MS/MS method; assay type: ADME, organism-based; details: in vivo
Procedure, shortened: (§4)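 Female-unspecified BALB/C nude mice (15−20 g, N = 16 per arm); iv bolus 2 mg/kg in 5% DMSO/40% PEG400/55% saline and/or oral gavage 10 mg/kg as 0.445% microcrystalline cellulose microsuspension. Blood sampled at nine (iv) or eight (po) time points into sodium heparin tubes; plasma by LC-MS/MS; noncompartmental analysis.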

[12] = tested on: Mus musculus; assay: AUC in BALB/C mouse at 10 mg/kg, po or 2 mg/kg, iv by LC-MS/MS method; assay type: ADME, organism-based, Plasma; details: in vivo; procedure, shortened: as §4
[13] = tested on: Mus musculus; assay: Half life in BALB/C mouse at 10 mg/kg, po or 2 mg/kg, iv by LC-MS/MS method; assay type: ADME, organism-based; details: in vivo; procedure, shortened: as §4
[14] = tested on: Mus musculus; assay: Cmax in BALB/C mouse at 10 mg/kg, po or 2 mg/kg, iv by LC-MS/MS method; assay type: ADME, organism-based; details: in vivo; procedure, shortened: as §4
[15] = tested on: Mus musculus; assay: Tmax in BALB/C mouse at 10 mg/kg, po or 2 mg/kg, iv by LC-MS/MS method; assay type: ADME, organism-based; details: in vivo; procedure, shortened: as §1

bioavailability [1] [%] | Vd [2] [L] | clearance [3] [mL/min/kg] | AUC [4] [ng·h/mL] | Cmax [5] [ng/mL] | Tmax [6] [h] | CLhep predicted at 1 µM [7] [mL/min/kg] | CLhep predicted at 1 µM [8] [mL/min/kg] | Activity [9] [%] | F [10] [%] | clearance [11] [mL/min/kg] | AUC [12] [ng·h/mL] | t1/2 [13] [h] | Cmax [14] [ng/mL] | Tmax [15] [h] | Structure (SMILES)
9 | 19 | 120 | 116 | 33 | 4 | 41 | 12 | > 300 |  |  |  |  |  |  | CN1C[C@H](C(=O)Nc2ccc(Cl)cc2)[C@@H](c2ccc(/C=C/C(=O)Nc3ccccc3N)nn2)C1 (racemic)
 |  |  |  |  |  | 35 | 5 |  | 75 | 39 | 2946 | 14 | 324 | 1 | CN1C[C@H](C(=O)Nc2ccc(Cl)cc2)[C@@H](c2ccc(/C=C/C(=O)Nc3ccccc3N)cc2)C1 (racemic)
